The source made the active and inactive calls. No cut-off for these calls is given here.
Experiments:
Rattus norvegicus [1] = test: Induction of bone formation in ovariectomized rat assessed as increase in trabecular bone volume percentage at 30 mg/kg/day, po after 3 months; assay type: functional, organism-based; conditions: Trabecula
Procedure, shortened: (§1)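 Female rats (205–235 g) randomized by body weight, n = 7 per group: sham, ovariectomized with vehicle, ovariectomized with raloxifene 5 mg/kg/day, and ovariectomized with compound at 7.5, 15 or 30 mg/kg/day. All dosing oral for 3 months. Undecalcified proximal tibia sections analysed by histomorphometry, with comparisons against the sham and ovariectomized groups.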

Rattus norvegicus [2] = test: Induction of bone formation in ovariectomized rat assessed as increase in trabecular bone volume percentage at 7.5 mg/kg/day, po after 3 months; assay type: functional, organism-based; conditions: Trabecula; procedure, shortened: as §1
Mus musculus [3] = test: Induction of BMP2 expression in SAMP6 mouse osteoblast at 30 mg/kg/day, po after 3 months by immunohistochemical analysis; assay type: functional, organism-based
Procedure, shortened: (§2)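 SAMP6 mice, 5 months old, male and female, n = 5 per group (3 male, 2 female). Dosed by gavage with compound suspended in 0.5% methylcellulose daily for 3 months; the vehicle group received methylcellulose only. Proximal third of the left femur fixed in 4% neutral paraformaldehyde for 24 h, decalcified in 10% EDTA at 4 °C for 4 weeks, then frozen-sectioned at 5 μm. Stained with rabbit polyclonal anti-BMP-2 and an alkaline phosphatase secondary. BMP-2-positive area was taken as a percentage of bone tissue area, averaged over five fields below the epiphyseal plate.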

Rattus norvegicus [4] = test: Induction of bone formation in ovariectomized rat assessed as decrease in trabecular resorption surface percentage at 15 mg/kg/day, po after 3 months; assay type: functional, organism-based; conditions: Trabecula; procedure, shortened: as §1
Rattus norvegicus [5] = test: Prevention of bone loss in ovariectomized rat assessed as increase in number, thickness, area and connectivity of trabecula at 30 mg/kg/day, po after 3 months by histomorphometry Leica Qwin image analysis; assay type: functional, organism-based; procedure, shortened: as §1
Mus musculus [6] = test: Induction of bone mineral density in SAMP6 mouse assessed as whole body BMD at 10 mg/kg/day, po measured after 1 month; assay type: functional, organism-based; conditions: 30 mg/kg, in the assay text read “30 mg/kg/day” for “10 mg/kg/day”
Procedure, shortened: (§3)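 SAMP6 mice, 5 months old, n = 5 per group, given compound in 0.5% methylcellulose by gavage daily. Dual-energy X-ray absorptiometry under pentobarbital anaesthesia (50 mg/kg ip), animals prone, at 0, 4, 8 and 12 weeks of treatment. Regions of interest were whole body, spine and left hind leg.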

Rattus norvegicus [7] = test: Toxicity in rat assessed as pathological changes in kidney at 150 mg/kg/day, po after 3 months by histomorphology; assay type: organism-based; design: route oral; conditions: in vivo
Procedure, shortened: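 Rats, n = 7, given oral doses of 150 mg/kg/day for 3 months. Heart, liver, spleen, lung and kidney examined histologically for pathological change.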

Mus musculus [8] = test: Induction of bone mineral density in SAMP6 mouse assessed as spine BMD at 30 mg/kg/day, po measured first 2 months; assay type: functional, organism-based; procedure, shortened: as §3
[9] = Toxicity in po dosed Kunming mouse assessed as mortality treated for 3 days measured after 17 days; assay type: organism-based; conditions: in vivo
Procedure, shortened: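 Male and female Kunming mice (18-21 g), six per group (three males, three females), were dosed orally at 500 or 700 (mg/kg)/day for 3 days. They were closely watched for deaths over the 3 dosing days and the following 14 days (17 days in total).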

Mus musculus [10] = test: Induction of bone mineral density in SAMP6 mouse assessed as whole body BMD at 30 mg/kg/day, po measured after 2 months
Mus musculus [11] = test: Induction of BMP2 expression in SAMP6 mouse bone marrow stroma at 30 mg/kg/day, po after 3 months by immunohistochemical analysis; assay type: functional, organism-based; procedure, shortened: as §2

CC(=O)c1cc2ccccc2s1
Activity (Rattus norvegicus [1]): Active | Activity (Rattus norvegicus [2]): Active | Activity (Mus musculus [3]): Active | Activity (Rattus norvegicus [4]): Active | Activity (Rattus norvegicus [5]): Active | Activity (Mus musculus [6]): Active | Activity (Rattus norvegicus [7]): Non-toxic | Activity (Mus musculus [8]): Active | LD50 at 408 h [9]: > 5000 mg/kg | Activity (Mus musculus [10]): Active | Activity (Mus musculus [11]): Active
